A selection: hits, their analogues and other compounds. The true share with any hit is near 3.5%.
MrgX1 agonist: activates human MrgX1 receptor signaling | Q96LB2 | MrgX1-HEK293 cells, Fluo-4 calcium fluorescence, agonist mode; stronger effect = higher value | B-score at 10 µM | 310,000 compounds, 0.44% hits | AID 588627;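 active = calcium response B-score plate-corrected fluorescence ratio at least 3 library SD, with starting fluorescence B-score inside 5 SD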
Target sequence (Q96LB2 whole entry, looked up): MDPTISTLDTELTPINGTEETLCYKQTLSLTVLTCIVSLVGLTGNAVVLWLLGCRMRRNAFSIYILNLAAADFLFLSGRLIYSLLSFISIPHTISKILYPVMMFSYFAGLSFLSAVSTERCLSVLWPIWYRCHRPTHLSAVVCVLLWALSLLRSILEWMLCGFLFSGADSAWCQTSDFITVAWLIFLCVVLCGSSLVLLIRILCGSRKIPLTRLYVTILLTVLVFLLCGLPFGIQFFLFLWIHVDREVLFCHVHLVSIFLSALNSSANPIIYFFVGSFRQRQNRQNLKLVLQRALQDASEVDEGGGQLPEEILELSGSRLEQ
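System: HEK293 cells stably expressing human MrgX1 receptor; Dosing: test compound in the initial addition of three; Schedule: overnight plating, then 30 min 37 °C plus 30 min room-temperature dye loading; Detection: kinetic calcium dye fluorescence, Fluo-4 NW; Controls: per-plate positive and negative controls for Z′ factor.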
RGS4 pot: RGS4 potentiation or activation; HEK293 M3R/inducible RGS4, carbachol calcium flux Fluo4; stronger effect = lower value; B-score at 10 µM; 310,000 compounds, 0.92% hits;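 active = B-score of the integrated calcium signal more than 4 SD below the library mean, with starting fluorescence not abnormally high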;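 also: negative B-score means reduced calcium response which marks RGS4 activation or potentiation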
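Material: M3R-expressing HEK293 line, RGS4 induced by doxycycline | Schedule: Overnight RGS4 induction, 30 min dye load 37 °C, 20 min compound RT | Measured by: Fluo4 fluorescence kinetic imaging of calcium | Read-out: Integrated calcium ratio converted to B score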
RGS4 inh: inhibitors of human RGS4; P49798; HEK293 M3R/RGS4 inducible, Fluo-4 calcium flux; stronger effect = higher value; triggered by carbachol at its EC20; B-score at 10 µM; 310,000 compounds, 0.45% hits;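 active = B-score, a plate-corrected calcium signal, over three deviations above library mean, with baseline fluorescence within five deviations of library mean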;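 also: RGS4 expression induced by doxycycline in cells with stable M3 receptor; B-score is computed from the integrated fluorescence ratio over baseline after carbachol; higher B-score means a larger calcium signal and so more RGS4 inhibition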
Target sequence (P49798 whole entry, looked up): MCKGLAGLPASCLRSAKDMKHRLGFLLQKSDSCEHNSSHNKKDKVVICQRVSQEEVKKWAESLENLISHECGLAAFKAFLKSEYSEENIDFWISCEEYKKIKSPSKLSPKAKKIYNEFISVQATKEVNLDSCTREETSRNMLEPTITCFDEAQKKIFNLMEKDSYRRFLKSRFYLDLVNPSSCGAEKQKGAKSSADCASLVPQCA
MrgX1 antagonist: antagonists of human MrgX1 receptor | Q96LB2 | MRGX1-HEK293 calcium flux, Fluo-4, BAM8-22 antagonism; stronger effect = lower value | B-score at 10 µM | 310,000 compounds, 1.3% hits;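 active = calcium-response B-score plate-corrected more than 3 library SD below zero, starting fluorescence within 5 deviations, no agonist response on first addition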;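 also: peak minus trough fluorescence over baseline after final BAM8-22 challenge near maximal dose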
MrgX1 allo act: allosterically activates human MrgX1 receptor signaling; MrgX1-HEK293, Fluo-4 calcium flux, FDSS; stronger effect = higher value; 310,000 compounds, 0.63% hits; B-score at 10 µM; Q96LB2;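 active = plate-corrected calcium response at least 3 library SD above typical, normal starting fluorescence, not activating the receptor alone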;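 also: compound read alongside a low EC10 to EC30 dose of BAM8-22 agonist; peak minus trough fluorescence over baseline measured at the second addition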
MrgX1 ant reconf: confirmation of human MrgX1 receptor antagonists; 2,300 compounds, 19% hits; remaining BAM8-22 calcium response % of control (stronger effect = lower value), % at 10 µM; MrgX1-HEK293, BAM8-22 calcium flux, Fluo-4; stronger effect = lower value; shares compounds with MrgX1 antagonist; AID 602420;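 active = remaining agonist calcium response no higher than 100% minus 3 SD of agonist-only control wells, with starting fluorescence near control levels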;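 also: agonist BAM8-22 given at a near maximal EC90 to ECmax level; peak minus minimum fluorescence divided by baseline after agonist addition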
HEK293 Ca flux: counter-screen for MrgX1 antagonists: effect in parental HEK293 cells | AID 624111 | fluorescence ratio F(max-min)/F0 at 10 µM | Fluo-4 calcium fluorescence, FDSS | shares compounds with MrgX1 antagonist | 4,000 compounds, 2% hits;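 active = duplicate-averaged calcium fluorescence ratio at least three times the standard deviation of buffer wells, a nonspecific response in parental cells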
HEK293 Ca counter: counter-screen for MrgX1 allosteric activators: effect in parental HEK293 cells. shares compounds with MrgX1 antagonist. parental HEK293 calcium flux, Fluo-4 fluorescence ratio; stronger effect = higher value. fluorescence ratio F(max-min)/F0 at 10 µM. 4,000 compounds, 0.4% hits. AID 624114;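 active = calcium fluorescence ratio, averaged over duplicates, at least 3 SD of the buffer-well ratio, meaning a nonspecific response in receptor-free cells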;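 also: untransfected parental HEK293 lacking MrgX1 used as counterscreen for MrgX1 allosteric activators; fluorescence change taken during the second addition on a kinetic imager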
HEK293 Ca cntr2: MrgX1 activator counter-screen hit in parental HEK293 cells. shares compounds with MrgX1 antagonist. Fluo-4 calcium fluorescence (FDSS); stronger effect = higher value. fluorescence ratio F(max-min)/F0 at 10 µM. 4,000 compounds, 8.7% hits;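 active = calcium fluorescence ratio at least three times the spread of buffer wells, meaning a non-specific response in parental cells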
Of the large screens only hits and unclear results are named; the others gave an inactive call (follow-up assays come after a bar, where shown).

COc1ccc(-c2noc(CN(C(=O)c3cccs3)C(C)C)n2)cc1	MrgX1 antagonist -4.83 | MrgX1 ant reconf inactive | HEK293 Ca flux inactive | HEK293 Ca counter inactive | HEK293 Ca cntr2 inactive
Oc1c(Cl)cc(Cl)cc1/C=N/Nc1ncc(Br)cn1	none
COc1ccccc1/C=C/C=N/n1c(-c2n[nH]c3c2CCC3)n[nH]c1=S	none
CN1CCN(S(=O)(=O)c2ccc(NC(=O)Cc3cccs3)cc2)CC1	MrgX1 antagonist -4.7 | MrgX1 ant reconf inactive | HEK293 Ca flux inactive | HEK293 Ca counter inactive | HEK293 Ca cntr2 51
COc1ccc(-c2cnnc(N/N=C/c3ccc(O)cc3)n2)cc1	none
Cc1onc(-c2c(F)cccc2Cl)c1C(=O)Nc1nnc(C(F)(F)F)s1	MrgX1 antagonist -5.08 | MrgX1 ant reconf 85.4% | HEK293 Ca flux inactive | HEK293 Ca counter inactive | HEK293 Ca cntr2 inactive
COC(=O)[C@]1(C)N[C@H](c2ccc(SC3CCCCC3)cc2)[C@@H]2C(=O)N(C)C(=O)[C@@H]21	MrgX1 antagonist -7.9 | MrgX1 ant reconf inactive | HEK293 Ca flux inactive | HEK293 Ca counter inactive | HEK293 Ca cntr2 inactive
COc1ccc(NC(=O)Cn2nnc(C(=O)NCc3ccc4c(c3)OCO4)c2N)c(OC)c1	none
COC(=O)c1ccc(NC(=S)NCCc2ccccc2C)cc1	MrgX1 antagonist -5.01 | MrgX1 ant reconf inactive | HEK293 Ca flux inactive | HEK293 Ca counter inactive | HEK293 Ca cntr2 inactive
Cc1cc(NC(=O)c2cccnc2)ccc1Br	MrgX1 antagonist -7.5 | MrgX1 ant reconf inactive | HEK293 Ca flux inactive | HEK293 Ca counter inactive | HEK293 Ca cntr2 inactive
COC(=O)CSc1nc2c(c(-c3ccc(C)o3)c1C#N)CCCC2	MrgX1 antagonist -6.89 | MrgX1 ant reconf inactive | HEK293 Ca flux inactive | HEK293 Ca counter inactive | HEK293 Ca cntr2 inactive
Cc1sc2ncnc(N3CCC(C(=O)Nc4ccc(C#N)cc4)CC3)c2c1C	MrgX1 antagonist -5.33 | MrgX1 ant reconf inactive | HEK293 Ca flux inactive | HEK293 Ca counter inactive | HEK293 Ca cntr2 inactive
CCOC(=O)c1cc(-c2ccco2)nn1-c1ccc(C)cc1	none
O=C(Nc1ccccc1)Nc1cccc(C(F)(F)F)c1	MrgX1 antagonist -5.2 | MrgX1 ant reconf 84% | HEK293 Ca flux inactive | HEK293 Ca counter inactive | HEK293 Ca cntr2 inactive
O=C(COC(=O)c1ccc(CNS(=O)(=O)c2ccc(F)c(Cl)c2)cc1)NC1CCCCCCC1	none
N#CCC(=O)Nc1ccc(C(=O)NCC(c2ccco2)N2CCCCC2)cc1 (stereo not drawn)	none
NC(=O)COC(=O)c1c2c(nc3ccccc13)CCCCC2	none
COc1cc(S(=O)(=O)N2CCOCC2)ccc1NC(=O)CN1c2cccc3cccc(c23)S1(=O)=O	MrgX1 antagonist -8.38 | MrgX1 ant reconf inactive | HEK293 Ca flux inactive | HEK293 Ca counter inactive | HEK293 Ca cntr2 inactive
COCCOc1ccc(C(F)(F)F)cc1NC(=O)CN1C(=O)NC2(CCc3ccccc32)C1=O (stereo not drawn)	none
CC(C)(C)c1ccc(C(=O)N2CCC(C(=O)NCc3ccncc3)CC2)cc1	MrgX1 antagonist -5.15 | MrgX1 ant reconf inactive | HEK293 Ca flux inactive | HEK293 Ca counter inactive | HEK293 Ca cntr2 inactive
O=C(Nc1ccc(Cl)c(C(F)(F)F)c1)N1CCCC(O)C1 (stereo not drawn)	MrgX1 antagonist -6.2 | MrgX1 ant reconf inactive | HEK293 Ca flux inactive | HEK293 Ca counter inactive | HEK293 Ca cntr2 inactive
CCCCN(C(=O)c1cccc(S(=O)(=O)N2CCN(C)CC2)c1)c1c(N)n(CCC)c(=O)[nH]c1=O	MrgX1 antagonist -15 | MrgX1 ant reconf inactive | HEK293 Ca flux inactive | HEK293 Ca counter inactive | HEK293 Ca cntr2 inactive
O=C(Nc1ccc2cn[nH]c2c1)c1c(Cl)cccc1Cl	none
Nc1nonc1-c1noc(N2CCCCC2)n1	MrgX1 antagonist -5.52 | MrgX1 ant reconf 84.8% | HEK293 Ca flux inactive | HEK293 Ca counter inactive | HEK293 Ca cntr2 inactive
COc1ccc(C)cc1-n1nnnc1SCC(=O)Nc1cccnc1Cl	MrgX1 antagonist -5.9 | MrgX1 ant reconf inactive | HEK293 Ca flux inactive | HEK293 Ca counter inactive | HEK293 Ca cntr2 inactive
COc1ccccc1NC(=O)Cc1noc(CSc2nnc(C)s2)n1	none
CCC(=O)N1CC2(CC(c3cccc(NC(=O)COc4ccc(Cl)cc4)c3)=NO2)C[C@@H]1C(N)=O (stereo partly drawn)	none (no result: MrgX1 agonist, MrgX1 antagonist, MrgX1 allo act)
CCCCNC(=S)NNC(=O)c1cc(C2CC2)nc2ccccc12	none
COc1cc(NC(=O)CC(C)C)ccc1NC(=O)c1ccco1	MrgX1 antagonist -5.2 | MrgX1 ant reconf inactive | HEK293 Ca flux inactive | HEK293 Ca counter inactive | HEK293 Ca cntr2 inactive
O=C(Nc1ccccc1OC(F)F)c1ccc(S(=O)(=O)N2CCOCC2)cc1	none
O=C(Cn1nnc(-c2ccccc2)n1)Nc1cccc(S(=O)(=O)N2CCOCC2)c1	MrgX1 antagonist -4.8 | MrgX1 ant reconf 70% | HEK293 Ca flux inactive | HEK293 Ca counter inactive | HEK293 Ca cntr2 inactive
C=C1CCN([C@@H](C)C(=O)OCc2cccc(C)c2)S(=O)(=O)c2ccccc21	MrgX1 antagonist -11 | MrgX1 ant reconf inactive | HEK293 Ca flux inactive | HEK293 Ca counter inactive | HEK293 Ca cntr2 inactive
O=C1NN(c2ccc(Br)cc2)C(=O)/C1=C\c1ccc(O)cc1O	none
CN(CC(=O)Nc1cccc2ccccc12)C(=O)/C=C/c1cccs1	none
CCOC(=O)c1c(C)[nH]c(C)c1C(=O)CSc1nc2ccccc2c(=O)n1-c1ccc(F)cc1	MrgX1 antagonist -5.26 | MrgX1 ant reconf 82.5% | HEK293 Ca flux inactive | HEK293 Ca counter inactive | HEK293 Ca cntr2 inactive
CN=Cc1cc(-c2ccccc2)sc1O	MrgX1 antagonist -6.2 | MrgX1 ant reconf inactive | HEK293 Ca flux inactive | HEK293 Ca counter inactive | HEK293 Ca cntr2 inactive
CN1CCC(C2(O)c3ccccc3CSc3sccc32)CC1 (stereo not drawn)	none (no result: RGS4 pot, RGS4 inh)
CCC(=O)Nc1ccc(S(=O)(=O)N2CCc3ccccc3C2)cc1	MrgX1 antagonist -7.9 | MrgX1 ant reconf inactive | HEK293 Ca flux inactive | HEK293 Ca counter inactive | HEK293 Ca cntr2 inactive
CC(=O)c1ccc(OCCCC(=O)NCCc2ccc(C(F)(F)F)cc2)cc1	none
O=C(O)CCNC(=O)/C(=C\c1ccco1)NC(=O)c1ccco1	none
